For data set [1], the target named is Metabotropic glutamate receptor 4 (Rattus norvegicus) (UniProt P31423). Kind of data set: Positive allosteric modulation of rat mGluR4 expressed in CHO cells coexpressing Gqi5 assessed as calcium mobilization relative to PHCCC. The class given is functional, cell-based.
Data set [2] has as its target T1, Metabotropic glutamate receptor 4 (Homo sapiens, UniProt Q14833). Kind of data set: Positive allosteric modulation of human mGluR4 expressed in CHO cells coexpressing Gqi5 assessed as calcium mobilization relative to PHCCC. The class given is functional, cell-based. In a few lines:
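CHO cells stably expressing human mGlu4 with Gqi5 were plated at 30,000 cells/well and grown overnight. Cells were loaded with 1 µM Fluo-4 AM for 45 min at 37 °C in HBSS/HEPES/2.5 mM probenecid buffer. […] Ca2+ fluorescence was read (ex 470, em 540 nm). Curves were fitted with a four-parameter logistic; ≥3 independent runs in triplicate.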
(In general: A change in cytosolic calcium serves as a functional read-out for many receptors and channels.)

Data set [3] has as its target Metabotropic glutamate receptor 4 (Rattus norvegicus) (UniProt P31423). Kind of data set: Positive allosteric modulation of rat mGluR4 expressed in CHO cells coexpressing Gqi5 assessed as potentiation of glutamate-induced calcium mobilization. Type of data set: functional, cell-based.
The target in data set [4] is Metabotropic glutamate receptor 4 (Rattus norvegicus, UniProt P31423). Kind of data set: Positive allosteric modulation of rat mGluR4 expressed in CHO cells coexpressing Gqi5 assessed as calcium mobilization. The class given is functional, cell-based.
Data set [5] concerns the target T1, Metabotropic glutamate receptor 4. Briefly: Positive allosteric modulation of human mGluR4 expressed in CHO cells coexpressing Gqi5 assessed as calcium mobilization. The class given is functional, cell-based.
Data set [6] concerns the target Cytochrome P450 3A4 (Homo sapiens, UniProt P08684). Kind of data set: Inhibition of human CYP3A4. The gist of the method:
(§1)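 Human liver microsomes (final 0.1 mg/mL) in 0.1 M potassium phosphate, pH 7.4, with a probe cocktail: phenacetin 10 µM (1A2), diclofenac 5 µM (2C9), dextromethorphan 5 µM (2D6) and midazolam 2 µM (3A4). Compound at 100 nM–30 µM final, in duplicate, preincubated 15 min at 37 °C. NADPH (1 mM) reaction ran 8 min, was quenched with cold acetonitrile, and read by LC/MS/MS (MRM). IC50 determined.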

Data set [7] in a line: Cmax in Sprague-Dawley rat brain at 10 mg/kg, sc. More on the design: dose 10 mg/kg, route subcutaneous. The class given is ADME, organism-based. The gist of the method: (§2)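 Rats dosed subcutaneously at 10 mg/kg as a 10% tween 80 microsuspension. […] In vivo samples were quantified by LC/MS/MS (ESI, positive-mode MRM) after gradient elution on a C18 column.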
Data set [8] addresses Metabotropic glutamate receptor 6 (Rattus norvegicus) (UniProt P35349). Briefly: Positive allosteric modulation in rat mGluR6 receptor expressed in HEK293 cells assessed as effect on thallium flux at 10 uM relative to glutamate. Type of data set: cell-based.
Data set [9] relates to Plasma. Kind of data set: Cmax in Sprague-Dawley rat plasma at 10 mg/kg, sc. The class given is ADME, organism-based. Set-up: dose 10 mg/kg, route subcutaneous. The following applies: in vivo. In a few lines: as §2
In data set [10] the target is Metabotropic glutamate receptor 1 (Rattus norvegicus) (UniProt P23385). Kind of data set: Positive allosteric modulation in rat mGluR1 receptor expressed in HEK293 cells assessed as effect on calcium mobilization at 10 uM relative to glutamate.
Data set [11] has as its target Metabotropic glutamate receptor 3 (Rattus norvegicus) (UniProt P31422). Kind of data set: Positive allosteric modulation in rat mGluR3 receptor expressed in HEK293 cells assessed as effect on thallium flux at 10 uM relative to glutamate. Type of data set: cell-based. The gist of the method:
(§3)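 HEK-293 cells co-expressing the rat receptor and GIRK channels, plated at 15,000 cells/well overnight, then loaded with BTC-AM (1.7 µM) for 1 h at room temperature. Vehicle or compound at 10 µM final was added, and 2.5 min later a full glutamate concentration-response was given in thallium-containing buffer. Thallium flux was read by fluorescence and the leftward or rightward shift of the glutamate curve recorded.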

The nature of data set [12]: Plasma protein binding in Sprague-Dawley rat. The following applies: read-out: PPB. Type of data set: ADME, cell-free. In a few lines: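 Equilibrium dialysis of compound spiked into rat plasma against 25 mM phosphate buffer, pH 7.4. Dialysis ran 4 h at 37 °C with shaking. Both chambers were matrix-matched, extracted with cold acetonitrile and quantified by LC/MS/MS. Triplicate within one plate.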

Data set [13] deals with T2, Cytochrome P450 1A2 (Homo sapiens, UniProt P05177).
T2 sequence (P05177 whole entry): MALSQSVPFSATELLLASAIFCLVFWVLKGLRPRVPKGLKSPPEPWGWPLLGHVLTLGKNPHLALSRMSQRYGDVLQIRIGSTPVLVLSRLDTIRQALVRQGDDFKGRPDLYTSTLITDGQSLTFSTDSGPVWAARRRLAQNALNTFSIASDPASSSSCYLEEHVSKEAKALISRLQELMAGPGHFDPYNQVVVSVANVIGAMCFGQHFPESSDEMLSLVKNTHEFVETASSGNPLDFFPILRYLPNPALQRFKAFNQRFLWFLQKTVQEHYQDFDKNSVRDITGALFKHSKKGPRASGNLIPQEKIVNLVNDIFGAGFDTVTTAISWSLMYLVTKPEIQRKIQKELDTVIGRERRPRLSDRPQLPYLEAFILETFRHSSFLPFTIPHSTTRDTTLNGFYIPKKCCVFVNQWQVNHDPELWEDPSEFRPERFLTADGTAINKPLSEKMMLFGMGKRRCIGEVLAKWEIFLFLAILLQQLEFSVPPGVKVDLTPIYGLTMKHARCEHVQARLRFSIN
Kind of data set: Inhibition of human CYP1A2. In a few lines:
as §1

Data set [14] can be described thus: in vivo. The following applies: Sprague-Dawley, rat, brain/plasma, iv, 1 mg/kg.
Data set [15] is described as follows: in vivo. The following applies: Sprague-Dawley, rat, sc, 10 mg/kg.
Data set [16] deals with Cytochrome P450 2D6 (Homo sapiens, UniProt P10635). Briefly: Inhibition of human CYP2D6. The gist of the method: as §1
Data set [17] has as its target Metabotropic glutamate receptor 2 (Rattus norvegicus) (UniProt P31421). Kind of data set: Positive allosteric modulation in rat mGluR2 receptor expressed in HEK293 cells assessed as effect on thallium flux at 10 uM relative to glutamate. The class given is cell-based. The gist of the method:
as §3

The subject of data set [18] is Plasma. Briefly: AUC in Sprague-Dawley rat brain at 10 mg/kg, sc. The class given is ADME, organism-based. Set-up: dose 10 mg/kg, route subcutaneous. The conditions noted are these: in vivo.
For data set [19], the target named is Cytochrome P450 2C9 (Homo sapiens, UniProt P11712). Briefly: Inhibition of human CYP2C9. In a few lines:
as §1

Data set [20] addresses Metabotropic glutamate receptor 5 (Rattus norvegicus) (UniProt P31424). Briefly: Positive allosteric modulation in rat mGluR5 receptor expressed in HEK293 cells assessed as effect on calcium mobilization at 10 uM relative to glutamate.
Data set [21] is described as follows: AUC in Sprague-Dawley rat plasma at 10 mg/kg, sc. The class given is ADME, organism-based. More on the design: dose 10 mg/kg, route subcutaneous.

The record followed here is ChEMBL document CHEMBL1671788, “Discovery, synthesis, and structure-activity relationship development of a series of N-(4-acetamido)phenylpicolinamides as positive allosteric modulators of metabotropic glutamate receptor 4 (mGlu(4)) with CNS exposure in rats” (J Med Chem, 2011).

The source made the active and inactive calls. The calls are words filed in the database; no cut-off is given here.

Sequence of Cytochrome P450 3A4 (P08684 whole entry): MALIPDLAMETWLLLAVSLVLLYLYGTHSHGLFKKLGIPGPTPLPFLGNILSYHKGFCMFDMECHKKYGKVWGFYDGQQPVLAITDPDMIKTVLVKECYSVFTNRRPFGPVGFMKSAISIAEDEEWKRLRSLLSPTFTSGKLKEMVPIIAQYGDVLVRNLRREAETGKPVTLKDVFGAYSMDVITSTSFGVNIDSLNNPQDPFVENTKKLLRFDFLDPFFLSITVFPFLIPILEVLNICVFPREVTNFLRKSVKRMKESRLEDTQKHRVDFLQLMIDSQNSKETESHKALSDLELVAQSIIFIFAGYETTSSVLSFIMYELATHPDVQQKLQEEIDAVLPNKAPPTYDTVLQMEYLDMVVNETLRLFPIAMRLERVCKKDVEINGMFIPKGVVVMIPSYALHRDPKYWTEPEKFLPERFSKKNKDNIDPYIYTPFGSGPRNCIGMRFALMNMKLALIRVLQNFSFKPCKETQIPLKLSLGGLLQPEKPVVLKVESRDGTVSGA
Sequence of Cytochrome P450 2C9 (P11712 whole entry): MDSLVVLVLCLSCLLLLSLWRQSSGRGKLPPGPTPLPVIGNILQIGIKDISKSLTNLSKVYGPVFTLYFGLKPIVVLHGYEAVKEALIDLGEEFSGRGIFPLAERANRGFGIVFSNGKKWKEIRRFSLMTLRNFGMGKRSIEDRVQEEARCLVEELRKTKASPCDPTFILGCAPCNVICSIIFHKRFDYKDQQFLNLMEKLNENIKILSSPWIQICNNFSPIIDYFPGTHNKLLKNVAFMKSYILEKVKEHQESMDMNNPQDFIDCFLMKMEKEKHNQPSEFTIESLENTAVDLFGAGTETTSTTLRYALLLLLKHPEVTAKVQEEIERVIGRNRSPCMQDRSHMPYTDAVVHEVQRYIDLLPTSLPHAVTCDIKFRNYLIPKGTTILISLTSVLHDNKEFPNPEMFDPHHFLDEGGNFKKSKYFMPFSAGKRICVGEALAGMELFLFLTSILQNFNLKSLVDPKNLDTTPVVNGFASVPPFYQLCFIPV
T1 sequence (Q14833 whole entry): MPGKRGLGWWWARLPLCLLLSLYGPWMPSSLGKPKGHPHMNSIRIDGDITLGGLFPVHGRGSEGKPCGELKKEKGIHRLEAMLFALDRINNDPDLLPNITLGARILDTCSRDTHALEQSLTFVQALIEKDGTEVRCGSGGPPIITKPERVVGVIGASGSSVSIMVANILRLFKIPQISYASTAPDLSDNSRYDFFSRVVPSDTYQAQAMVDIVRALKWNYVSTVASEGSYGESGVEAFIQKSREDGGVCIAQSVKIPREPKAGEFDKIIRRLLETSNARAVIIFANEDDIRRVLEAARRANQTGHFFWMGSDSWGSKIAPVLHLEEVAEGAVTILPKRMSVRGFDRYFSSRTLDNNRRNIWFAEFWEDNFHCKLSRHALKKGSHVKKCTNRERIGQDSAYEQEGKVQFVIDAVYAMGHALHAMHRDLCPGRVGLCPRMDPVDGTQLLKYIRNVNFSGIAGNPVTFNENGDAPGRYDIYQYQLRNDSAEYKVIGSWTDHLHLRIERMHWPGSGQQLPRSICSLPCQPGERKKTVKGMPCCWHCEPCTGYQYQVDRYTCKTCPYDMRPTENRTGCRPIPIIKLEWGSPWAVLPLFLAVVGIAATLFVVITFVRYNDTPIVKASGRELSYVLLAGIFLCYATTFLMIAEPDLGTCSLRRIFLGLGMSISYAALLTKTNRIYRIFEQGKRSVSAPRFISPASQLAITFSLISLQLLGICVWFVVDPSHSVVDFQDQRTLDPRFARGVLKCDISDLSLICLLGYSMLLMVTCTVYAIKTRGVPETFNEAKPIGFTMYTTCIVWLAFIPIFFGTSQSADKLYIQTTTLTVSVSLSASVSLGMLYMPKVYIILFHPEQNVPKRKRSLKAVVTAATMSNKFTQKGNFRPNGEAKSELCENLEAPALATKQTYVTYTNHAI
Sequence of Cytochrome P450 2D6 (P10635 whole entry): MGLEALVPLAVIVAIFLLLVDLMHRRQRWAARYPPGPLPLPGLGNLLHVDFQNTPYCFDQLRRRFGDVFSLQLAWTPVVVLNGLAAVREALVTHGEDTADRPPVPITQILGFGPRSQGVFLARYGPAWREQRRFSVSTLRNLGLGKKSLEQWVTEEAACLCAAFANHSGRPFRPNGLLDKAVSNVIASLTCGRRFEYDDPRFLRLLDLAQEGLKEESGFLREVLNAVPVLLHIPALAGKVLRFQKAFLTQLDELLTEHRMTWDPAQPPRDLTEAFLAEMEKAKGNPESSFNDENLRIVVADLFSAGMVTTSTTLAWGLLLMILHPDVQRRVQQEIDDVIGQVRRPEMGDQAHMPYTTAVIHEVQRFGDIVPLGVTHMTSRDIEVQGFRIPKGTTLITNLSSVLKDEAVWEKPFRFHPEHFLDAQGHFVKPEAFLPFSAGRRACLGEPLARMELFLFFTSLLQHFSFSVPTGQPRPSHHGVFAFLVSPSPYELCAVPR
Sequence of Metabotropic glutamate receptor 4 (Rattus norvegicus, UniProt P31423) (P31423 whole entry): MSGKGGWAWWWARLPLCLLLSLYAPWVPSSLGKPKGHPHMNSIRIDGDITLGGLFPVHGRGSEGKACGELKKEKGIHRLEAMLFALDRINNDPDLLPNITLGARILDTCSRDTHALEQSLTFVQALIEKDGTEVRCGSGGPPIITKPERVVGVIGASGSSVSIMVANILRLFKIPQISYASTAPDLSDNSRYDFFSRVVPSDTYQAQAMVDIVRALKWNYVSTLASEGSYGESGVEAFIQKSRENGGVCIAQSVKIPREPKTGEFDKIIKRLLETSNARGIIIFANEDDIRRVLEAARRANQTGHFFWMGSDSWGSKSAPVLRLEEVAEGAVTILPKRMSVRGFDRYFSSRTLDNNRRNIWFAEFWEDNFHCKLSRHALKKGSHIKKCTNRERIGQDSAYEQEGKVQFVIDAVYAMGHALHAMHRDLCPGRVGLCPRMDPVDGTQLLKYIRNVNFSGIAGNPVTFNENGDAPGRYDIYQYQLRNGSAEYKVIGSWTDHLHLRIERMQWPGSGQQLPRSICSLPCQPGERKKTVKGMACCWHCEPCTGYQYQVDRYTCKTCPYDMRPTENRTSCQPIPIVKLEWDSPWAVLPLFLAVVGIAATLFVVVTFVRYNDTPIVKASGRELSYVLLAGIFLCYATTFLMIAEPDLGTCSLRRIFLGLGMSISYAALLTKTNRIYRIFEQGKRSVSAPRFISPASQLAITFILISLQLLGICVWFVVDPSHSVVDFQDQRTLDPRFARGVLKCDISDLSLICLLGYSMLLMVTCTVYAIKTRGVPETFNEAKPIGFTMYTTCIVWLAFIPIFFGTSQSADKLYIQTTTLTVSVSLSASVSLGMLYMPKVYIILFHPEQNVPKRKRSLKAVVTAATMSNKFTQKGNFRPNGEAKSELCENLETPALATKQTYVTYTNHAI
Sequence of Metabotropic glutamate receptor 4 (Rattus norvegicus) (P31423 whole entry): as above
Sequence of Metabotropic glutamate receptor 3 (Rattus norvegicus) (P31422 23-879 limits assumed): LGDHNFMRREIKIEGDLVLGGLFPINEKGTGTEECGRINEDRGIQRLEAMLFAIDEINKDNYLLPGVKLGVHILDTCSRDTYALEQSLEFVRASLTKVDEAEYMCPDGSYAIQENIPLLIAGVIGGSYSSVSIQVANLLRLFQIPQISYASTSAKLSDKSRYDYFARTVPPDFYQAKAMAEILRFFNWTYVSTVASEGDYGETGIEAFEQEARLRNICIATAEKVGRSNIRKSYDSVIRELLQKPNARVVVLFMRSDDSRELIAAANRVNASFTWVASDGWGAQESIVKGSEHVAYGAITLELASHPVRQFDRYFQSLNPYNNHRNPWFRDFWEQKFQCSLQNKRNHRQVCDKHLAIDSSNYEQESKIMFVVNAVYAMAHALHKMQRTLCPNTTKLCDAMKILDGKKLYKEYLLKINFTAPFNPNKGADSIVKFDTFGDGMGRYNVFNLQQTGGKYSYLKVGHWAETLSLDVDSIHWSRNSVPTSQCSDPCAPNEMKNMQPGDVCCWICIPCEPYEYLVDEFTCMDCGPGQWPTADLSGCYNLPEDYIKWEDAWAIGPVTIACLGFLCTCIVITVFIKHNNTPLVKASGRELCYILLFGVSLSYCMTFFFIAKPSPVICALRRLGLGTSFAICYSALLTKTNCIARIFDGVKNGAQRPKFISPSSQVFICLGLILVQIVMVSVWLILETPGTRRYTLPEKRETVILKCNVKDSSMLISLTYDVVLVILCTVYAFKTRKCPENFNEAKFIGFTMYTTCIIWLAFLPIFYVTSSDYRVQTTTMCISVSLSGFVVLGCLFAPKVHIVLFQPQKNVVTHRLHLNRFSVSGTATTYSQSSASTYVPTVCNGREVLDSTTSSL
Sequence of Metabotropic glutamate receptor 2 (Rattus norvegicus) (P31421 19-872 limits assumed): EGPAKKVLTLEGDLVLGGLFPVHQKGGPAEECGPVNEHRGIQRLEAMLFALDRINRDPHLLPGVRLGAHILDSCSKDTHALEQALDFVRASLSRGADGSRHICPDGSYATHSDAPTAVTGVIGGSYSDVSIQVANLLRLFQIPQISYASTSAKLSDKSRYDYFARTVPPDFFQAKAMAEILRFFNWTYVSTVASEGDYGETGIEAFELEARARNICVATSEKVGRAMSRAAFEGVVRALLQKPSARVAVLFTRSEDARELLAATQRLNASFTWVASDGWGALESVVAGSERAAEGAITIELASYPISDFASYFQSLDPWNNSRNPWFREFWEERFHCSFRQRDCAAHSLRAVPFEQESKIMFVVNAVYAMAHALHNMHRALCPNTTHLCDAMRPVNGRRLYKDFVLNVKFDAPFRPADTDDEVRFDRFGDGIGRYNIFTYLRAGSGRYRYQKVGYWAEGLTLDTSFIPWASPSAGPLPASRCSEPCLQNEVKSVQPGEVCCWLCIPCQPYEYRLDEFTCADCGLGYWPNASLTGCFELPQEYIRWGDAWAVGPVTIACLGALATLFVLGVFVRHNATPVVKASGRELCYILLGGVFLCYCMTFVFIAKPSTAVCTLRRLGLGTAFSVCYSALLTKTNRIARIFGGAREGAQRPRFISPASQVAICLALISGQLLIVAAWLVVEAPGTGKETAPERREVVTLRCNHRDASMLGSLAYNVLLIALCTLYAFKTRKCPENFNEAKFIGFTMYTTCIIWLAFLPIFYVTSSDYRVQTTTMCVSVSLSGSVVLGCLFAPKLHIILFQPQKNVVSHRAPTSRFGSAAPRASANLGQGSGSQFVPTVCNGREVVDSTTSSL

As a reminder, the EC50 is the midpoint of the concentration-response curve. For the molecule `O=C(Nc1ccc(NC(=O)c2nccs2)c(Cl)c1)c1ccccn1`, the Activity in data set [1] was determined as 106%; in [2], 61.5%. Also, the fold change (FC) in data set [3] stood at 6. The results for the EC50 in data set [4] (read-out: EC50) and in data set [5] (read-out: EC50) were 533 nM and 403 nM, respectively.
In the same order, the values of `O=C(Nc1ccc(NC(=O)c2ccc(F)cc2Cl)c(Cl)c1)c1ccccn1` are 119%, 61.1%, 6.7, 169 nM and 114 nM.
As a reminder, the Cmax is the highest concentration seen after dosing. What is called Kp is tissue or fluid exposure divided by exposure in the circulation. By Tmax is commonly meant the time from dosing to the highest level. Usually AUC(0-t) stands for exposure summed from dosing to a finite time, without extrapolation to infinity. A high value points to more exposure. `O=C(Nc1ccc(NC(=O)c2ccccc2Cl)c(Cl)c1)c1ccccn1`: the INH is greater than 30 µM in data set [6], greater than 30 µM in [13], 13.1 µM in data set [16] and 11.8 µM in data set [19]. Moreover, the results for the Cmax in data set [7] and in [9] were 163 ng/g and 198.1 ng/mL, respectively. In addition, the result in data set [8], in data set [10], in data set [11], in data set [17] and in data set [20] was inactive. In addition, the fraction unbound in [12] is less than 0.005. Also, the Activity in [1] amounted to 128%; in data set [2] it was 77.9%. Further, the Kp in data set [14] came out at 1.04. Besides, the Tmax in [15] worked out at 30 min. Also, the AUC in data set [18] was 681 ng·h/g. In addition, the EC50 in [4] (read-out: EC50) came to 570 nM. In [21], this molecule displayed an AUC(0-t) of 658 ng·h/mL.
Take `COc1cc(NC(=O)c2nccs2)ccc1NC(=O)c1ccccc1Cl`: the fraction unbound in [12] is less than 0.005. Moreover, the figures for the Activity in data set [1] and in data set [2] were 134% and 77.6%, respectively. In data set [3], the fold change (FC) is 32.2. Also, the results for the concentration for a half-maximal effect (EC50) in data set [4] (read-out: EC50) and in data set [5] (read-out: EC50) were 377 nM and 627 nM, respectively.
Regarding `COc1cc(NC(=O)c2ccccn2)ccc1NC(=O)c1ccccc1Cl`, the INH in data set [6] was greater than 30 µM; in data set [13], greater than 30 µM; in data set [16] it was 12.8 µM; in [19], 14.3 µM. The highest concentration (Cmax) in data set [7] turned out to be 69.1 ng/g; in data set [9], 265 ng/mL. Moreover, the fraction unbound in [12] was less than 0.005. Also, the figures for the Activity in data set [1] and in [2] were 147% and 79.4%, respectively. In addition, in data set [15], the Tmax was 60 min. Further, the fold change (FC) in data set [3] stood at 72. This molecule also came in with an AUC in data set [18] of 312 ng·h/g. The same molecule showed an area under the curve AUC(0-t) in data set [21] of 938 ng·h/mL.
Regarding `Cc1ccccc1C(=O)Nc1ccc(NC(=O)c2ccccn2)cc1Cl`, the INH in data set [6] was greater than 30 µM; in data set [13] it was greater than 10 µM; in data set [16], 12 µM; in [19] it was 14.1 µM. For the same molecule, the Cmax amounted to 59.4 ng/g in data set [7] and 219.2 ng/mL in [9]. The fraction unbound in data set [12] is less than 0.005. In addition, the Activity in data set [1] stood at 123%; in data set [2], 72.5%. The Tmax in data set [15] was found to be 30 min. Further, the fold change (FC) in data set [3] was determined as 9.6. The AUC in [18] was 155.4 ng·h/g. The concentration giving a half-maximal response (EC50) in [4] (read-out: EC50) is 915 nM; in data set [5] (read-out: EC50), 958 nM. This molecule had an AUC(0-t) in [21] of 766 ng·h/mL.
`O=C(Nc1ccc(NC(=O)c2ccccc2Cl)c(F)c1)c1ccccn1`: the Activity in [1] was 91.4%; in data set [2], 59.7%. Besides, the fold change (FC) in [3] amounted to 4.6.
`COc1ccccc1C(=O)n1ccc2cc(NC(=O)c3ccccn3)ccc21`: the fraction unbound in [12] was less than 0.005. The Activity in data set [1] amounted to 107%; in data set [2], 91.3%. Besides, the fold change (FC) in data set [3] worked out at 5.9. Besides, the EC50 in data set [4] (read-out: EC50) amounted to 1340 nM; in data set [5] (read-out: EC50) it was 1410 nM.
Regarding `O=C(Nc1ccc(NC(=O)c2ccccc2F)c(Cl)c1)c1ccccn1`, the Activity in data set [1] amounted to 71.6%; in data set [2], 34.5%. Further, the EC50 is 4390 nM in data set [4] (read-out: EC50) and 2380 nM in [5] (read-out: EC50).
With `COc1cc(NC(=O)c2ccc(-c3ccccc3)o2)ccc1NC(=O)c1ccccc1Cl`, the Activity in [1] and in [2] was 16.3% throughout. The EC50 entry in data set [4] (cho) and in [5] (cho) was “Not Active” each time.
For `COc1cc(NC(=O)c2ccc(Br)o2)ccc1NC(=O)c1ccccc1Cl`, the Activity in [1] was 125%; in [2] it was 87%. Moreover, the figures for the EC50 in data set [4] (read-out: EC50) and in data set [5] (read-out: EC50) were 1000 nM and 1440 nM, respectively.
In the same order, the values of `O=C(Nc1ccc(NC(=O)c2ccccc2Cl)cc1)c1ccccn1` are 49.6%, 33.6%, 2260 nM and 1610 nM.
The corresponding values for `O=C(Nc1ccc(NC(=O)c2ccccn2)cc1Cl)c1ccccc1` are 74.2%, 37.9%, 518 nM and 361 nM.
The corresponding values for `O=C(Nc1ccc(NC(=O)c2ccccc2Cl)c(C(F)(F)F)c1)c1ccccn1` are 102%, 69.5%, 2360 nM and 2090 nM.
